According to ChEMBL document CHEMBL1156875, “Anti-influenza drug discovery: structure-activity relationship and mechanistic insight into novel angelicin derivatives” (J Med Chem, 2010):

Legend:
Influenza A virus [1] = assay: Antiviral activity against human influenza A virus A/WSN/33 (H1N1) in MDCK cells assessed as reduction of virus-induced cytopathic effect; assay type: functional, organism-based; settings: A/WSN/1933(H1N1)
Outline: (§1)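 MDCK cells (1.1 × 10^5 cells/mL in DMEM + 10% FBS) grown 24-30 h at 37 C to about 90% confluency. Virus (100 TCID50) premixed with serially diluted compound, adsorbed 1 h at 37 C. Overlay of serum-free DMEM with trypsin 2.5 μg/mL and 0.1% DMSO, then 72 h at 37 C. Formaldehyde fixation, crystal violet stain, A570. IC50 = 50% CPE reduction versus virus control. Triplicate, at least two runs.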

[2] = Cytotoxicity against MDCK cells after 72 hrs; assay type: cell-based, Canis lupus familiaris; settings: dog
Outline: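 Uninfected MDCK monolayers (seeded at 1.1 × 10^5 cells/mL, grown 24-30 h to about 90% confluency) exposed to graded compound concentrations for 72 h at 37 C. Read by formaldehyde fixation, 0.1% crystal violet staining and absorbance at 570 nm. CC50 = concentration reducing viability to 50% of control. Triplicate, repeated at least twice.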

Influenza B virus [3] = assay: Antiviral activity against human influenza B virus B/TW/99/07 in MDCK cells assessed as reduction of virus-induced cytopathic; assay type: functional, organism-based; settings: B/TW/99/07, MDCK; outline: as §1
Influenza A virus [4] = assay: Antiviral activity against human influenza A virus A/TW/141/04 (H1N1) in MDCK cells assessed as reduction of virus-induced cytopathic effect; assay type: functional, organism-based; outline: as §1
Influenza B virus [5] = assay: Antiviral activity against human influenza B virus B/TW/710/05 in MDCK cells assessed as reduction of virus-induced cytopathic; assay type: functional, organism-based; settings: B/TW/710/05, MDCK; outline: as §1
Influenza B virus [6] = assay: Antiviral activity against human influenza B virus B/TW/70325/05 in MDCK cells assessed as reduction of virus-induced cytopathic; assay type: functional, organism-based; settings: B/TW/70325/05, MDCK; outline: as §1
Influenza A virus [7] = assay: Antiviral activity against human influenza A virus A/TW/3446/04 (H3N2) in MDCK cells assessed as reduction of virus-induced cytopathic effect; assay type: functional, organism-based; outline: as §1

SMILES	IC50 (Influenza A virus [1])	CC50 at 72 h [2]	other results
Cc1cc(=O)oc2c1ccc1oc(C(=O)c3ccc(Cl)cc3)c(-c3ccccc3)c12	22300 nM	> 25000 nM	–
Cc1cc(=O)oc2c1ccc1oc(C(=O)c3ccccc3)c(-c3cccc4ccccc34)c12	880 nM	> 25000 nM	–
Cc1cc(=O)oc2c1ccc1oc(C(=O)c3ccccc3)cc12	2430 nM	> 25000 nM	–
Cc1cc(=O)oc2c1ccc1oc(C(=O)c3cccc(F)c3)c(-c3ccccc3)c12	290 nM	> 25000 nM	–
CCCc1c(C(=O)c2ccccc2)oc2ccc3c(C)cc(=O)oc3c12	290 nM	> 25000 nM	–
Cc1cc(=O)oc2c1ccc1oc(C(=O)c3cccc(O)c3)c(-c3ccccc3)c12	720 nM	> 25000 nM	–
Cc1ccc(C(=O)c2oc3ccc4c(C)cc(=O)oc4c3c2-c2ccccc2)cc1	870 nM	> 25000 nM	–
Cc1cc(=O)oc2c1ccc1oc(C(=O)c3ccco3)c(-c3ccccc3)c12	410 nM	> 25000 nM	–
Cc1cc(=O)oc2c1ccc1oc(C(=O)c3ccccc3)c(-c3ccc([N+](=O)[O-])cc3)c12	760 nM	> 25000 nM	–
Cc1cc(=O)oc2c1ccc1sc(C(=O)c3ccccc3)c(-c3ccccc3)c12	720 nM	> 25000 nM	–
CCCCCOc1cccc(C(=O)c2oc3ccc4c(C)cc(=O)oc4c3c2-c2ccccc2)c1	140 nM	> 25000 nM	–
CC(=O)N[C@H]1[C@H]([C@H](O)[C@H](O)CO)OC(C(=O)O)=C[C@@H]1NC(=N)N [ZANAMIVIR]	60 nM	–	IC50 (Influenza B virus [3]): 100 nM; IC50 (Influenza A virus [4]): 350 nM; IC50 (Influenza B virus [5]): 30 nM; IC50 (Influenza B virus [6]): 20 nM; IC50 (Influenza A virus [7]): 30 nM
Cc1cccc(-c2c(C(=O)c3ccccc3)oc3ccc4c(C)cc(=O)oc4c23)c1	100 nM	> 25000 nM	–
C/C=C/C(=O)Oc1cccc2oc(C(=O)c3ccccc3)c(-c3ccccc3)c12	20800 nM	> 25000 nM	–
COc1ccc(C(=O)c2oc3ccc4c(C)cc(=O)oc4c3c2-c2ccccc2)cc1	1670 nM	> 25000 nM	–
Cc1cc(=O)oc2c1ccc1oc(C(=O)c3cccs3)c(-c3cccc(Br)c3)c12	60 nM	> 25000 nM	–
Cc1cc(=O)oc2c1ccc1oc(C(=O)c3ccccc3)c(-c3cccc(Br)c3)c12	80 nM	> 25000 nM	–
Cc1cc(=O)oc2c1ccc1oc(C(=O)c3ccccc3)c(-c3ccc4ccccc4c3)c12	1910 nM	> 25000 nM	–
O=C(c1ccccc1)c1oc2ccccc2c1-c1ccccc1	> 25000 nM	5270 nM	–
COc1ccc(-c2c(C(=O)c3ccccc3)oc3ccc4c(C)cc(=O)oc4c23)cc1	10100 nM	> 25000 nM	–
Cc1cc(=O)oc2c1ccc1oc(-c3ccccc3)c(-c3ccccc3)c12	> 25000 nM	> 25000 nM	–
Cc1cc(=O)oc2c1ccc1oc(Cc3ccccc3)c(-c3ccccc3)c12	630 nM	> 25000 nM	–

SMILES	IC50 (Influenza A virus [1])	CC50 at 72 h [2]	other results
CCc1cc(=O)oc2c1ccc1oc(C(=O)c3ccccc3)c(-c3ccccc3)c12	240 nM	> 25000 nM	–
CCCCCCCCOc1cccc(C(=O)c2oc3ccc4c(C)cc(=O)oc4c3c2-c2ccccc2)c1	7970 nM	> 25000 nM	–
Cc1cc(=O)oc2c1ccc1oc(C(=O)c3ccccc3)c(C)c12	4510 nM	> 25000 nM	–
Cc1cc(=O)oc2c1ccc1oc(C(=O)c3ccccc3)c(-c3ccc(Cl)cc3)c12	3920 nM	> 25000 nM	–
COc1ccccc1C(=O)c1oc2ccc3c(C)cc(=O)oc3c2c1-c1ccccc1	640 nM	> 25000 nM	–
CCCCCCCCCCc1c(C(=O)c2ccccc2)oc2ccc3c(C)cc(=O)oc3c12	> 25000 nM	> 25000 nM	–
O=C(c1ccccc1)c1oc2ccc3ccc(=O)oc3c2c1-c1ccccc1	17600 nM	> 25000 nM	–
Cc1cc(=O)oc2c1ccc1oc(C(O)c3ccccc3)c(-c3ccccc3)c12 (configuration not stated)	320 nM	> 25000 nM	–
Cc1c(C)c2ccc3oc(C(=O)c4ccccc4)c(-c4ccccc4)c3c2oc1=O	290 nM	> 25000 nM	–
Cc1cc(=O)oc2c1ccc1oc(C(=O)c3cccc(OCCN(C)C)c3)c(-c3ccccc3)c12	5280 nM	17600 nM	–
Cc1cc(=O)oc2c1ccc1oc(C(=O)c3ccccc3)c(-c3cccs3)c12	150 nM	> 25000 nM	–
CC(=O)c1oc2ccc3c(C)cc(=O)oc3c2c1-c1ccccc1	> 25000 nM	> 25000 nM	–
Cc1cc(=O)oc2c1ccc1oc(C(=O)c3ccsc3)c(-c3ccccc3)c12	150 nM	> 25000 nM	–
Cc1cc(=O)oc2c1ccc1oc(C(=O)c3ccc([N+](=O)[O-])cc3)c(-c3ccccc3)c12	> 6250 nM	–	–
Cc1cc(=O)oc2c1ccc1oc(C(=O)c3cccc([N+](=O)[O-])c3)c(-c3ccccc3)c12	1710 nM	> 25000 nM	–
O=C(c1ccccc1)c1oc2ccc3c4c(c(=O)oc3c2c1-c1ccccc1)CCCC4	> 25000 nM	> 25000 nM	–
Cc1cc(=O)oc2c1ccc1oc(C(=O)c3ccccc3)c(-c3cccc([N+](=O)[O-])c3)c12	250 nM	> 25000 nM	–
Cc1cc(=O)oc2c1ccc1oc(C(=O)c3cccc(Cl)c3)c(-c3ccccc3)c12	260 nM	> 25000 nM	–
Cc1cc(=O)oc2c1ccc1oc(C(=O)c3ccccc3)c(-c3ccco3)c12	650 nM	> 25000 nM	–
Cc1ccccc1C(=O)c1oc2ccc3c(C)cc(=O)oc3c2c1-c1ccccc1	6620 nM	> 25000 nM	–
COc1cccc(C(=O)c2oc3ccc4c(C)cc(=O)oc4c3c2-c2cccc(Br)c2)c1	90 nM	> 25000 nM	–
CCCOc1cccc(C(=O)c2oc3ccc4c(C)cc(=O)oc4c3c2-c2ccccc2)c1	150 nM	> 25000 nM	–

SMILES	IC50 (Influenza A virus [1])	CC50 at 72 h [2]	other results
Cc1ccc(-c2c(C(=O)c3ccccc3)oc3ccc4c(C)cc(=O)oc4c23)cc1	820 nM	> 25000 nM	–
COc1cccc(C(=O)c2oc3ccc4c(C)cc(=O)oc4c3c2-c2ccccc2)c1	110 nM	> 25000 nM	–
CCCCOc1cccc(C(=O)c2oc3ccc4c(C)cc(=O)oc4c3c2-c2ccccc2)c1	80 nM	> 25000 nM	–
Cc1cc(=O)oc2c1ccc1oc(C(=O)c3ccccn3)c(-c3ccccc3)c12	610 nM	–	–
Cc1cc(=O)oc2c1ccc1oc(C(=O)c3ccccc3)c(-c3ccccc3)c12	140 nM	> 25000 nM	–
Cc1cc(=O)oc2c1ccc1oc(C(=O)c3cccc(OCCO)c3)c(-c3ccccc3)c12	6090 nM	> 25000 nM	–
CCCc1cc(=O)oc2c1ccc1oc(C(=O)c3ccccc3)c(-c3ccccc3)c12	470 nM	> 25000 nM	–
CCCCCCc1c(C(=O)c2ccccc2)oc2ccc3c(C)cc(=O)oc3c12	650 nM	> 25000 nM	–
Cc1cc(=O)oc2c1ccc1oc(C(=O)c3ccccc3)c(-c3ccc(Br)cc3)c12	460 nM	> 25000 nM	–
Cc1cc2oc(C(=O)c3ccccc3)c(-c3ccccc3)c2c2oc(=O)ccc12	7760 nM	> 25000 nM	–
O=C(c1ccccc1)c1oc2ccc3ccccc3c2c1-c1ccccc1	> 25000 nM	> 25000 nM	–
Cc1cc(=O)oc2c1ccc1oc(C(=O)c3ccccc3)c(-c3cccc(Cl)c3)c12	1410 nM	> 25000 nM	–
Cc1cc(=O)oc2c1ccc1oc(C(=O)c3ccccc3)c(-c3cccc(C#N)c3)c12	530 nM	> 25000 nM	–
Cc1cccc(C(=O)c2oc3ccc4c(C)cc(=O)oc4c3c2-c2ccccc2)c1	260 nM	> 25000 nM	–
Cc1cc2ccc3oc(C(=O)c4ccccc4)c(-c4ccccc4)c3c2oc1=O	2790 nM	> 25000 nM	–
Cc1cc(=O)oc2c1ccc1oc(C(=O)c3ccccc3)c(-c3cc(Br)cc(Br)c3)c12	100 nM	> 25000 nM	–
Cc1cc(=O)oc2c1ccc1oc(C(=O)c3cccc(OCCCO)c3)c(-c3ccccc3)c12	2650 nM	> 25000 nM	–
Cc1cc(=O)oc2c1ccc1oc(C(=O)c3ccccc3)c(-c3ccccc3Br)c12	730 nM	> 25000 nM	–
O=C(c1ccccc1)c1oc2ccc3c(-c4ccccc4)cc(=O)oc3c2c1-c1ccccc1	> 25000 nM	> 25000 nM	–
CCOc1cccc(C(=O)c2oc3ccc4c(C)cc(=O)oc4c3c2-c2ccccc2)c1	120 nM	> 25000 nM	–
Cc1cc(=O)oc2c1ccc1occ(-c3ccccc3)c12	> 25000 nM	> 25000 nM	–
